Data on 8 compounds can be found in ChEMBL document CHEMBL3399918, “In vitro radical scavenging and cytotoxic activities of novel hybrid selenocarbamates” (Bioorg Med Chem, 2015).

One series deals with MCF7. The series is described as follows: Cytotoxicity against human MCF7 cells after 72 hrs by MTT assay. The format is functional. The conditions noted are these: MCF7, 72 h; for CC50: read-out: LC50 (the source's name). In outline:
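MCF-7 cells grown in EMEM with 10% foetal calf serum, 2 mM L-glutamine, 100 units/mL penicillin, 100 µg/mL streptomycin. Exposed to five concentrations between 0.01 and 100 μM for 72 h, 37 °C, humidified 5% CO2; MTT read-out. GI50, TGI, LC50 relative to untreated controls; ≥3 independent experiments in quadruplicate.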

A further series relates to HT-29. The series can be described thus: Cytotoxicity against human HT-29 cells after 72 hrs by MTT assay. The format is functional. The conditions noted are these: HT-29, 72 h. In outline: (§1)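 CCRF-CEM, HT-29, PC-3 and HTB-54 cells grown in RPMI 1640 with 10% foetal calf serum, 2 mM L-glutamine, penicillin/streptomycin, 10 mM HEPES (pH 7.4). Five concentrations, 0.01–100 μM, 72 h at 37 °C, 5% CO2; MTT read-out. GI50, TGI and LC50 versus untreated controls; at least 3 independent experiments in quadruplicate.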

The test system of a further series is CCRF-CEM. The series can be described thus: Cytotoxicity against human CCRF-CEM cells after 72 hrs by MTT assay. The class given is functional. In outline:
as §1

A short description of series [1]: Cytotoxicity against human PC3 cells after 72 hrs by MTT assay. The format is functional. The conditions noted are these: PC-3, 72 h. In outline:
as §1

Series [2] can be described thus: Cytotoxicity against human HTB-54 cells after 72 hrs by MTT assay. The format is functional. The conditions noted are these: HTB-54, 72 h; for CC50: read-out: LC50 (the source's name). In outline:
as §1

Series [3] is described as follows: Cytotoxicity against human 184B5 cells after 72 hrs by MTT assay. The class given is cell-based. The conditions noted are these: for GI50 at 72 h: 184B5 cells; for LC50 / TGI: 184b5, 72 h. In outline:
(§2)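 Non-malignant lines: 184B5 (normal breast) in Hams F-12/DMEM (50:50) with published supplements; BEAS-2B (bronchial epithelium) in Hams F-12/DMEM (50:50) with 10% foetal calf serum, 2 mM L-glutamine, penicillin/streptomycin. Compounds at five concentrations, 0.01–100 μM, 72 h, 37 °C, 5% CO2; MTT read-out. GI50, TGI, LC50 relative to untreated controls; ≥3 independent experiments in quadruplicate.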

Series [4] is described as follows: Cytotoxicity against human BEAS2B cells after 72 hrs by MTT assay. As to conditions: for GI50 at 72 h: BEAS2B cells; for LC50 / TGI: beas-2b, 72 h. The class given is cell-based, BEAS-2B. In outline: as §2
Series [5] in a line: Antioxidant activity assessed as ABTS radical scavenging activity by measuring Trolox equivalent antioxidant capacity after 6 mins. The conditions noted are these: 0.1 h. The format is physicochemical. In outline:
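ABTS dissolved in deionized water at 1 mg/mL, oxidised to radical cation with potassium persulfate (2.45 mM final), kept overnight at room temperature in dark, then diluted with 50% ethanol to A741 = 0.700 ± 0.02. Compound (1 mg/mL ethanol stock) added 1:10 (0.1 mg/mL); A741 decrease read after 6 min against 50% ethanol blank. Trolox positive control; quadruplicate; TEAC from calibration curve.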

Consider `O=C(Nc1ccc([Se][Se]c2ccc(NC(=O)Oc3ccc(Cl)cc3)cc2)cc1)Oc1ccc(Cl)cc1`, for which the 50% growth inhibitory concentration (GI50) was found to be 12.4 µM in the series with MCF7; 9.9 µM in the series on HT-29; 10.8 µM with CCRF-CEM; 1 µM in series [1]; 28.6 µM in series [2]. Besides, the TGI amounted to 46 µM in the series with MCF7; 43.4 µM in the series on HT-29; 43.4 µM in the series on CCRF-CEM; 28.1 µM in series [1]; 60.8 µM in series [2]; 8.9 µM in series [3]. Moreover, the TGI in series [4] turned out to be 26.6 µM. The CC50 came out at 79.6 µM in the series with MCF7 and 93 µM in series [2]. Further, the 50% lethal concentration (LC50) in the series with HT-29 was 76.9 µM; in the series with CCRF-CEM, 76 µM; in series [3] it was 52.6 µM; in series [4] it was 64.7 µM. The compound further had an LC50 (concentration causing 50% net cell kill) in series [1] of 82.6 µM. Besides, the 50% growth inhibitory concentration (GI50) at 72 h in series [3] is 2.5 µM; in series [4], 0.1 µM.
As to `N#C[Se]c1ccc(NC(=O)OCC2=Cc3ccccc3S2(=O)=O)cc1`, the concentration for 50% growth inhibition (GI50) was 8.3 µM in the series on MCF7; 26.1 µM with HT-29; 3.3 µM in the series on CCRF-CEM; 6.3 µM in series [1]; 6.8 µM in series [2]. In addition, the TGI with MCF7 came to 34.9 µM; in the series with HT-29, 50.2 µM; with CCRF-CEM it was 6.1 µM; in series [1], 21.3 µM; in series [2], 26.9 µM; in series [3], 19.2 µM. In addition, the concentration for total growth inhibition (TGI) in series [4] came out at 29 µM. Besides, the CC50 in the series with MCF7 stood at 66.1 µM; in series [2], 62.7 µM. Moreover, the median lethal concentration (LC50) with HT-29 amounted to 74.3 µM; in the series on CCRF-CEM, 8.9 µM; in series [3] it was 59.7 µM; in series [4], 64.3 µM. For the same compound, in series [1], the LC50 (concentration causing 50% net cell kill) was 59.8 µM. The values for the 50% growth inhibitory concentration (GI50) at 72 h in series [3] and in series [4] were 5.3 µM and 7.7 µM, respectively. Further, the Activity in series [5] was found to be 1.92 µg/µL.
In the case of `O=C(Nc1ccc([Se][Se]c2ccc(NC(=O)OCC3=Cc4ccccc4S3(=O)=O)cc2)cc1)OCC1=Cc2ccccc2S1(=O)=O`, the GI50 with MCF7 worked out at 3.2 µM; with HT-29 it was 3 µM; with CCRF-CEM, 2.3 µM; in series [1], 3.8 µM; in series [2] it was 4.4 µM. The total growth inhibition concentration (TGI) in the series on MCF7 is 5.7 µM; in the series with HT-29, 5.4 µM; in the series with CCRF-CEM, 4.9 µM; in series [1], 5.8 µM; in series [2] it was 6.3 µM; in series [3], 5 µM. The TGI in series [4] worked out at 5.7 µM. The CC50 (in the series with MCF7; in series [2]) was 8.2 µM in each case. For the same compound, the median lethal concentration (LC50) with HT-29 worked out at 7.8 µM; with CCRF-CEM, 7.5 µM; in series [3], 7.5 µM; in series [4], 7.9 µM. Also, the LC50 (concentration causing 50% net cell kill) in series [1] was 7.9 µM. In addition, the GI50 at 72 h in series [3] worked out at 2.6 µM; in series [4] it was 3.5 µM. The Activity in series [5] is 5.78 µg/µL.
For `O=C(Nc1ccc([Se][Se]c2ccc(NC(=O)OCc3ccc([N+](=O)[O-])cc3)cc2)cc1)OCc1ccc([N+](=O)[O-])cc1`, the GI50 was 20.6 µM with MCF7; 16.7 µM with HT-29; 8.6 µM in the series on CCRF-CEM; 6.4 µM in series [1]; 31.8 µM in series [2]. The TGI in the series with MCF7 turned out to be 52.8 µM; in the series with HT-29, 46.3 µM; in the series with CCRF-CEM it was 36.5 µM; in series [1] it was 27.1 µM; in series [2], 55.6 µM; in series [3], 13.8 µM. This compound displayed a total growth inhibition concentration (TGI) in series [4] of 22.5 µM. The CC50 with MCF7 came out at 85 µM; in series [2] it was 79.4 µM. Also, the LC50 came out at 75.9 µM in the series on HT-29, 68.1 µM in the series with CCRF-CEM, 56.5 µM in series [3] and 61.6 µM in series [4]. Also, in series [1], the LC50 (concentration causing 50% net cell kill) was determined as 69.2 µM. The concentration for 50% growth inhibition (GI50) at 72 h is 6 µM in series [3] and 6.3 µM in series [4].
With `COc1cc([C@@H]2c3cc4c(cc3[C@@H](O[C@@H]3O[C@@H]5CO[C@@H](C)O[C@H]5[C@H](O)[C@H]3O)[C@H]3COC(=O)[C@H]23)OCO4)cc(OC)c1O` [ETOPOSIDE], the 50% growth inhibitory concentration (GI50) in the series on MCF7 turned out to be 19.9 µM; in the series with HT-29 it was 31.6 µM; with CCRF-CEM it was 1.6 µM; in series [1] it was 0.6 µM. For the same compound, the concentration for total growth inhibition (TGI) in the series on MCF7 was over 100 µM; in the series on HT-29, over 100 µM; in the series with CCRF-CEM, 50.5 µM; in series [1], 4 µM. The CC50 with MCF7 was over 100 µM.
In the case of `Cc1ccc(OC(=O)Nc2ccc([Se]C#N)cc2)cc1`, the GI50 turned out to be 9.9 µM with MCF7; 8.8 µM in the series on HT-29; 17.4 µM with CCRF-CEM; 7.6 µM in series [1]; 17.3 µM in series [2]. In addition, the TGI in the series on MCF7 amounted to 39.9 µM; with HT-29, 38.8 µM; in the series with CCRF-CEM, 44.7 µM; in series [1] it was 32.3 µM; in series [2] it was 44.2 µM; in series [3], 8.7 µM. For the same compound, in series [4], the TGI was 15.3 µM. The CC50 in the series on MCF7 was 69.8 µM; in series [2] it was 71.1 µM. Also, the LC50 in the series on HT-29 stood at 68.7 µM; in the series with CCRF-CEM it was 72 µM; in series [3], 46.9 µM; in series [4], 58.3 µM. This compound also showed an LC50 (concentration causing 50% net cell kill) in series [1] of 65.1 µM. Besides, the concentration for 50% growth inhibition (GI50) at 72 h in series [3] amounted to 4.4 µM; in series [4], 5.6 µM.
Consider `C=CCOC(=O)Nc1ccc([Se]C#N)cc1`, for which the concentration for 50% growth inhibition (GI50) with MCF7 is 15 µM; in the series on HT-29, 24.5 µM; with CCRF-CEM, 9.2 µM; in series [1] it was 17.6 µM; in series [2], 27 µM. Further, the TGI in the series on MCF7 was 43.1 µM; in the series with HT-29, 48.6 µM; with CCRF-CEM, 38.1 µM; in series [1], 44.7 µM; in series [2], 50.1 µM; in series [3], 9.8 µM. In series [4], the concentration for total growth inhibition (TGI) was found to be 47.4 µM. Also, the CC50 was determined as 71.2 µM with MCF7 and 73.3 µM in series [2]. Moreover, the LC50 was 72.8 µM in the series with HT-29, 68.6 µM in the series on CCRF-CEM, 53.8 µM in series [3] and 73.5 µM in series [4]. The compound also came in with an LC50 (concentration causing 50% net cell kill) in series [1] of 71.8 µM. Besides, the concentration for 50% growth inhibition (GI50) at 72 h turned out to be 5 µM in series [3] and 21.4 µM in series [4].
Turning to `O=C(Nc1ccc([Se][Se]c2ccc(NC(=O)Oc3ccc(F)cc3)cc2)cc1)Oc1ccc(F)cc1`, the 50% growth inhibitory concentration (GI50) in the series on MCF7 amounted to 8 µM; in the series with HT-29, 18.5 µM; with CCRF-CEM it was 8.7 µM; in series [1], 4.9 µM; in series [2] it was 26.7 µM. For the same compound, the TGI is 33.7 µM in the series on MCF7; 51.9 µM with HT-29; 37.6 µM in the series on CCRF-CEM; 31.3 µM in series [1]; 51.8 µM in series [2]; 8.6 µM in series [3]. The same compound registered a TGI in series [4] of 23.5 µM. The CC50 is 64.3 µM in the series with MCF7 and 77 µM in series [2]. Besides, the LC50 in the series on HT-29 came out at 85.3 µM; in the series with CCRF-CEM it was 68.8 µM; in series [3], 47.8 µM; in series [4] it was 61.8 µM. For the same compound, the LC50 (concentration causing 50% net cell kill) in series [1] came out at 64.5 µM. Moreover, the GI50 at 72 h turned out to be 3.7 µM in series [3] and 0.7 µM in series [4].
